HDAC3 inh = human HDAC3 inhibition; O15379; recombinant HDAC3, fluorogenic peptide/trypsin coupled, fluorescence; inhibition, % at 8.3 µM; actives 0.15% (n = 320,000); in the data active = inhibition above about 26%, passing the limit was not always enough; inconclusive = no clear call, values can overlap the other calls
PfM18AAP inh-1 = PfM18AAP enzyme inhibition; recombinant PfM18AAP, H-Glu-NHMec fluorogenic cleavage; inhibition, % at 7.35 µM; actives 1.2% (n = 290,000);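 active = inhibition above the campaign mean inhibition over all tested compounds plus 3 SD, cut at about 28% in these data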;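 also: 0% = plate median of test compound wells and 100% = 2 mM ZnCl2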
ALR H2O2 inh = inhibitors of human sulfhydryl oxidase ALR; P55789; purified ALR, DTT oxidation, H2O2 HRP-luminol luminescence; inhibition, % (no concentration beside the values); actives 3.8% (n = 290,000);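 active = mean replicate inhibition above about 79%, with every replicate also reaching it, limit read from the data; inconclusive = only one of the two criteria met; inactive = mean below limit and not every replicate reaching it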
Target sequence (P55789 whole entry, looked up): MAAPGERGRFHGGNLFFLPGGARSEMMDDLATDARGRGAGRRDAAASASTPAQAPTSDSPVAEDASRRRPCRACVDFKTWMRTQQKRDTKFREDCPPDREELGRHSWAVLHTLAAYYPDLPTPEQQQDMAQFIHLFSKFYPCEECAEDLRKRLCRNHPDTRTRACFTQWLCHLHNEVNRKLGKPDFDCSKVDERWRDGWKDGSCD
FAS-TE inh = inhibitors of human fatty acid synthase thioesterase domain | actives 0.67% (n = 360,000) | P49327 | recombinant FAS-TE, OMFH fluorogenic substrate, fluorescence endpoint | inhibition, % at 15 µM;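 active = compounds whose normalised, plate-corrected inhibition of enzyme fluorescence in the single-dose primary screen is 50% or more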;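 also: 0% = DMSO with enzyme and 100% = substrate without enzyme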
Rtt109 HAT inh = inhibitors of Candida albicans Rtt109/Vps75 histone acetyltransferase; actives 0.16% (n = 330,000); inhibition, % at 34.9 µM; purified Rtt109/Vps75, ThioGlo CoA-SH fluorescence, 4 h; Q5AAJ8;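 active = inhibition of at least 50% in every replicate; inconclusive = best replicate reaches 50% inhibition but some replicates fall short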
UCH37 DUB inh = blocks the human deubiquitinase UCH37. Q9Y5K5. AID 588478. inhibition, % (test concentration not listed). actives 0.33% (n = 330,000). purified proteasome/UCH37, Ub-AMC cleavage fluorescence;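 active = mean inhibition over replicate wells above about 20%, limit read from the data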;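 also: 0% = compound-free wells with enzyme and 100% = wells lacking proteasome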
Target sequence (Q9Y5K5 whole entry, looked up): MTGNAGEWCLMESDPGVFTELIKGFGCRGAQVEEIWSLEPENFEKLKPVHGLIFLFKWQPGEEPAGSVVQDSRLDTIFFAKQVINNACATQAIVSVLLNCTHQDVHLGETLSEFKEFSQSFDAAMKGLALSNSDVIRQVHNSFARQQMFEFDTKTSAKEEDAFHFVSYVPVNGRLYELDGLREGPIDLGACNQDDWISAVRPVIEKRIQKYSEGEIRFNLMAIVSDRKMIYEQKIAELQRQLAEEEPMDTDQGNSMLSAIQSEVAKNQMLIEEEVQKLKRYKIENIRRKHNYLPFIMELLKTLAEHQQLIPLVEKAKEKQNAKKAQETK
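Material: Human UCH37 enzyme supplied as purified proteasome complex | Schedule: 30 min compound-proteasome preincubation then 25 min substrate reaction, room temperature | Detection: AMC fluorescence from Ub-AMC cleavage, excitation 355 nm, emission 460 nm | Benchmarks: Wells without proteasome as full block, compound-free enzyme plus substrate as uninhibited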
PfM18AAP inh-2 = PfM18AAP inhibition, confirmation | inhibition, % at 7.35 µM | shares compounds with PfM18AAP inh-1 | actives 28% (n = 2,400) | AID 2170 | recombinant PfM18AAP, H-Glu-NHMec fluorogenic cleavage;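 active = mean inhibition over replicate wells above the hit cutoff set for the earlier primary screen, cut at about 29% in these data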;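 also: 0% = median of test compound wells and 100% = 2 mM ZnCl2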
CTSL1 counter = counter-screen for PFM18AAP inhibitors: confirmation of human cathepsin L inhibitors | 2,400 tested, under 10 active | inhibition, % at 5.96 µM | shares compounds with PfM18AAP inh-1 | purified cathepsin L1, Z-Leu-Arg-MCA fluorescence;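 active = average inhibition across replicates above the hit cutoff set in the earlier primary screen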;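 also: 0% = median of test compound wells and 100% = Z-Phe-Ala-diazomethylketone 1 µM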
* hit, by the source's call. This is a sample that favours compounds with a hit; in the whole collection about 4.6% have one here.

What do the screens show for `O=[N+]([O-])c1ccc(N/N=C/c2cn(Cc3ccc(F)cc3)c3ccccc23)nc1`?
HDAC3 inh: 2.9; PfM18AAP inh-1: 40.1*; FAS-TE inh: -13.8; Rtt109 HAT inh: -1.7; PfM18AAP inh-2: -35.4; CTSL1 counter: -0.8

Results for CC(CNS(=O)(=O)c1ccc2c(c1)CC(=O)N2C)c1ccccc1 (centres undefined) ?
HDAC3 inh: 1.3; PfM18AAP inh-1: -17.6; ALR H2O2 inh: 3.6; FAS-TE inh: -0.8; Rtt109 HAT inh: 14.6; UCH37 DUB inh: 1.6

What do the screens show for `O=C(c1ccc(-c2ccc([N+](=O)[O-])cc2Cl)o1)N1CCOCC1`?
HDAC3 inh: 0.7; PfM18AAP inh-1: 38.5*; ALR H2O2 inh: -21.3; FAS-TE inh: -8.2; Rtt109 HAT inh: -7.7; UCH37 DUB inh: 2.9; PfM18AAP inh-2: -19.8; CTSL1 counter: 4.4

How did COc1cc(/C=C/C(=O)/C=C(O)/C=C/c2ccc(O)c(OC)c2)ccc1O do in these assays?
HDAC3 inh: 20.2; ALR H2O2 inh: 0.4; FAS-TE inh: -0.7; Rtt109 HAT inh: 4.5

What do the screens show for `CC(=O)c1c(O)cc(C)n(Nc2nc(C)cc(C)n2)c1=O`?
HDAC3 inh: 9.4; PfM18AAP inh-1: 33.6*; ALR H2O2 inh: 1.8; FAS-TE inh: -4.3; Rtt109 HAT inh: 3.3; UCH37 DUB inh: 4.5; PfM18AAP inh-2: -27.8; CTSL1 counter: 2.0

How did O=c1cc(-c2ccc(O)cc2)oc2cc(O)c(C3OC(CO)C(O)C(O)C3O)c(O)c12 (centres undefined) do in these assays?
HDAC3 inh: 2.7; PfM18AAP inh-1: 44.0*; ALR H2O2 inh: inconclusive; FAS-TE inh: -4.0; Rtt109 HAT inh: -2.6; UCH37 DUB inh: -21.7; PfM18AAP inh-2: 4.5; CTSL1 counter: 3.3

Results for COc1ccccc1C(=O)NN=Cc1cnc2ccccc2n1 ?
UCH37 DUB inh: 13.8

What do the screens show for `O=C(CCCn1c(SCC(=O)c2ccc(O)c(O)c2)nc2ccccc2c1=O)NCC1CCCO1` (centres undefined)?
HDAC3 inh: -1.2; PfM18AAP inh-1: 52.8*; ALR H2O2 inh: 98.8*; FAS-TE inh: -8.6; Rtt109 HAT inh: 10.7; UCH37 DUB inh: 7.9; PfM18AAP inh-2: 38.5*; CTSL1 counter: 3.4

Results for Cc1c(C(=O)NCc2n[nH]c(=S)n2-c2ccc(F)cc2)cccc1[N+](=O)[O-] ?
HDAC3 inh: 7.9; PfM18AAP inh-1: 32.6*; ALR H2O2 inh: 1.2; FAS-TE inh: -1.7; Rtt109 HAT inh: 0.4; UCH37 DUB inh: 2.9; PfM18AAP inh-2: 8.0; CTSL1 counter: 2.1

How did CN(C)/C=C/c1oc2ccc(O)cc2c1[N+](=O)[O-] do in these assays?
HDAC3 inh: inconclusive; PfM18AAP inh-1: 35.8*; ALR H2O2 inh: -1.1; FAS-TE inh: 8.6; PfM18AAP inh-2: -34.9; CTSL1 counter: 11.2

How did C=CCOc1ccc(C=NNC(=O)C(C)Sc2ccccn2)cc1OC (centres undefined) do in these assays?
UCH37 DUB inh: 6.6

How did C=CCN1C(=O)C2(C(C(=O)c3ccc(C)o3)=C(O)C(=O)N2CCCN2CCOCC2)c2ccccc21 (centres undefined) do in these assays?
HDAC3 inh: -0.9; PfM18AAP inh-1: -2.0; ALR H2O2 inh: -1.6; FAS-TE inh: -11.0; Rtt109 HAT inh: 2.5; UCH37 DUB inh: 6.5

What do the screens show for `COc1cc(/C=C2\CC/C(=C\c3cc(OC)c(O)c(OC)c3)C2=O)cc(OC)c1O`?
HDAC3 inh: 6.5; PfM18AAP inh-1: 50.8*; ALR H2O2 inh: 43.5; FAS-TE inh: -17.9; Rtt109 HAT inh: 9.3; UCH37 DUB inh: 9.8; PfM18AAP inh-2: 47.9*; CTSL1 counter: -0.6

Results for C=CCn1c(COc2ccc(CC)cc2)nnc1SCC(O)=C(C#N)c1nc2ccccc2[nH]1 ?
UCH37 DUB inh: -19.0

How did O=[N+]([O-])c1cc2c(cc1/C=N\NS(=O)(=O)c1ccccc1)OCO2 do in these assays?
HDAC3 inh: 0.7; PfM18AAP inh-1: 47.5*; ALR H2O2 inh: 0.0; FAS-TE inh: -2.9; Rtt109 HAT inh: -3.0; PfM18AAP inh-2: 4.1; CTSL1 counter: -5.3

What do the screens show for `O=C(COC(=O)c1cnccn1)c1ccc([N+](=O)[O-])cc1`?
HDAC3 inh: 0.8; PfM18AAP inh-1: 39.8*; ALR H2O2 inh: 59.0; FAS-TE inh: -2.5; Rtt109 HAT inh: 136.9*; UCH37 DUB inh: 2.8; PfM18AAP inh-2: -0.4; CTSL1 counter: -0.1
